The text below walks through data of ChEMBL document CHEMBL4351031, “The development of 2-acetylphenol-donepezil hybrids as multifunctional agents for the treatment of Alzheimer's disease” (Bioorg Med Chem Lett, 2019).

Molecules are shown by their SMILES. Activity calls are given as the source filed them. No cut-off for these calls is given here.

One series deals with Acetylcholinesterase (Electrophorus electricus, UniProt O42275). Description: Inhibition of electric eel AChE using acetylthiocholine iodide incubated for 15 mins as substrate by Ellman's method. (In Ellman's method for cholinesterases, released thiocholine reacts with DTNB.)
Acetylcholinesterase, sequence (O42275 whole entry): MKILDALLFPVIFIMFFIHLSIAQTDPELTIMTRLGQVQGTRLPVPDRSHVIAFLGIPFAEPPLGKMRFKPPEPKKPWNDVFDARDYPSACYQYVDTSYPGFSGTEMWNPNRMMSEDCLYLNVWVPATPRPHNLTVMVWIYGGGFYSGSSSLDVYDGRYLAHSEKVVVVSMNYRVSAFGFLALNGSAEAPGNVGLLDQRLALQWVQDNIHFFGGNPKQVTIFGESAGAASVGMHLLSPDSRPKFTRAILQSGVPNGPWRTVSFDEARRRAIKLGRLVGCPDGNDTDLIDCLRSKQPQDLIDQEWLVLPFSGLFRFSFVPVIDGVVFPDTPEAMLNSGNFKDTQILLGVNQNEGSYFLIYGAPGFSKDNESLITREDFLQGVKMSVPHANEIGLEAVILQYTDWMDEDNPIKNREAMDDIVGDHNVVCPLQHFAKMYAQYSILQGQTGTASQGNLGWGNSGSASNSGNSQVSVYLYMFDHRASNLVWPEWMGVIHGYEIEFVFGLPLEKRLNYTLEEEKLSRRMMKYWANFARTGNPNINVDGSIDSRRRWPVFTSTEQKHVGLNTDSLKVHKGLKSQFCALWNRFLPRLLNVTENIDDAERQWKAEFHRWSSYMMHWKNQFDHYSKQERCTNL
A further series has as its target Cholinesterase (Equus caballus, UniProt P81908). Description: Inhibition of equine serum BuChE using S-butyrylthiocholine chloride as substrate incubated for 15 mins by Ellman's method. A digest of the protocol:
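Modified Ellman method using equine serum BuChE. […] Values are the mean of three independent experiments, each run in triplicate, with SD.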

Series [1] addresses T1, Amine oxidase [flavin-containing] B (Homo sapiens, UniProt P27338).
T1 sequence (P27338 whole entry): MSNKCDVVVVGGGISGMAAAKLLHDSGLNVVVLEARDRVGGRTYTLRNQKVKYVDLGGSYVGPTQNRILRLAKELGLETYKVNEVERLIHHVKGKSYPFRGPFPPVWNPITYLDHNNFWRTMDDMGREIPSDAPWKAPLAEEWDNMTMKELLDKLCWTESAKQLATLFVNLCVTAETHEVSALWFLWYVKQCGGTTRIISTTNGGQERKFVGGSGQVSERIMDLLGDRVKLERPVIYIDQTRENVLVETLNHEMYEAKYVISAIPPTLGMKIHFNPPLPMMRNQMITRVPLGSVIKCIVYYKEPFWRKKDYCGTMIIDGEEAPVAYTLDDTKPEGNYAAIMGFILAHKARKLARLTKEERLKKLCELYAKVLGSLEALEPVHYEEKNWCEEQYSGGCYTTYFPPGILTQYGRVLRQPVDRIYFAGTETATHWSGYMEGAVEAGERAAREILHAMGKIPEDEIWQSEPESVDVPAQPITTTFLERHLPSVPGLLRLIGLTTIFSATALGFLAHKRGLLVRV
Description: Inhibition of human recombinant MAO-B using kynuramine as substrate measured after 30 mins by fluorimetric assay.

A further series addresses T2, MAO-A (Homo sapiens, UniProt P21397).
T2 sequence (P21397 whole entry): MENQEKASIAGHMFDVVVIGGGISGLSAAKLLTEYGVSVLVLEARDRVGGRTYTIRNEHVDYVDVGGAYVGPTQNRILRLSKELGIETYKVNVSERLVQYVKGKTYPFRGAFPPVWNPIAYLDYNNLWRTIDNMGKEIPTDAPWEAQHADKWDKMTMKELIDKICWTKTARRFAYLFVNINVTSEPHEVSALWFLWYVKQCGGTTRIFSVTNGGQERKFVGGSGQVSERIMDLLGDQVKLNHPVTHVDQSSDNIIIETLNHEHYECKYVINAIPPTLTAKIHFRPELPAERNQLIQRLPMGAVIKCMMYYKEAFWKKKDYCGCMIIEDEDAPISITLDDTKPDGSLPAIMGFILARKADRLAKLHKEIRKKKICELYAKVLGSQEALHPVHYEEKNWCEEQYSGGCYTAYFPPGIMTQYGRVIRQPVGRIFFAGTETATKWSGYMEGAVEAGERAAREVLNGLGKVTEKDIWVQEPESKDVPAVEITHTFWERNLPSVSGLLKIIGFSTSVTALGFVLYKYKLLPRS
Description: Inhibition of human recombinant MAO-A using kynuramine as substrate at 10 uM measured after 30 mins by fluorimetric assay relative to control. As to conditions: probe kynuramine.

Series [2] can be described thus: Selectivity index, ratio of IC50 for equine serum BuChE using S-butyrylthiocholine chloride as substrate to IC50 for electric eel AChE using acetylthiocholine iodide as substrate by Ellman's method. A digest of the protocol:
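Selectivity index is IC50(eqBuChE)/IC50(EeAChE). Both IC50s come from the modified Ellman method, using Electrophorus electricus AChE and equine serum BuChE. Each IC50 is the mean of three independent experiments, each run in triplicate.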

Series [3] has as its target Acetylcholinesterase (Electrophorus electricus) (UniProt O42275). Description: Mixed inhibition of electric eel AChE at 1.5 to 6 uM preincubated with enzyme for 15 mins followed by substrate addition using acetylthiocholine iodide as substrate by double reciprocal Lineweaver-Burk plot analysis.
Series [4] is described as follows: Permeability of the compound at 100 ug/ml measured after compound dilution in PBS/EtOH buffer (70:30) by PAMPA-BBB assay. For orientation: The PAMPA barrier holds no transporters, so it reflects passive diffusion.
A short description of series [5]: Metal chelating activity assessed as Cu2+-compound complex formation measured as red shift in absorption spectra at 37.5 uM measured after 30 mins in presence of 37.5 uM CuCl2 by UV-vis spectrophotometric analysis.
A short description of series [6]: Metal chelating activity assessed as Fe2+-compound complex formation at 37.5 uM measured after 30 mins in presence of 37.5 uM FeSO4 by UV-vis spectrophotometric analysis.
The nature of series [7]: Metal chelating activity assessed as Zn2+-compound complex formation at 37.5 uM measured after 30 mins in presence of 37.5 uM ZnCl2 by UV-vis spectrophotometric analysis.
Series [8] can be described thus: Metal chelating activity assessed as Al3+-compound complex formation at 37.5 uM measured after 30 mins in presence of 37.5 uM AlCl3 by UV-vis spectrophotometric analysis.
The nature of series [9]: Metal chelating activity assessed as mole fraction of the compound required for Cu2+ -compound complex formation at stoichiometry ratio of 1:1 at 37.5 uM measured after 30 mins in presence of 3.75 to 93.75 uM CuCl2 by UV-vis spectrophotometric analysis. In a few lines:
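Cu2+ complex stoichiometry determined by the molar ratio method. Ascending amounts of CuCl2 were added to the test compound, at a final concentration of 37.5 μM. Absorbance was plotted against mole fraction, and the stoichiometry was taken from the intersection of two fitted straight lines. The final Cu2+ concentration started at 3.75 μM.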

Cholinesterase, sequence (P81908 whole entry): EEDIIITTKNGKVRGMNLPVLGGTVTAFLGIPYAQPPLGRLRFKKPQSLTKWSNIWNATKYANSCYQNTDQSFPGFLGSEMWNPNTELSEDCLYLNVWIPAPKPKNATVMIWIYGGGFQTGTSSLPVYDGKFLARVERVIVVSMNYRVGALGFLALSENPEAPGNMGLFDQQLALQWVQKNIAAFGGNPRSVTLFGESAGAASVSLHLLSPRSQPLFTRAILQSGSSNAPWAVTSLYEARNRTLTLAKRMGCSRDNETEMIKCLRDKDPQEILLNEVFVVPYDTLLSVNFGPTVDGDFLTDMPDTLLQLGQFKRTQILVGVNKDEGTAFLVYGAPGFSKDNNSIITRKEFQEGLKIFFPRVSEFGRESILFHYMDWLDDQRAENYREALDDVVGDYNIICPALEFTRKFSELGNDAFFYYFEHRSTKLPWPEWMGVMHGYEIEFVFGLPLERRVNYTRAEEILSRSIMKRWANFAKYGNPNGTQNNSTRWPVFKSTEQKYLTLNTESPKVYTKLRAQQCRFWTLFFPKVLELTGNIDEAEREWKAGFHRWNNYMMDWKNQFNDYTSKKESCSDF
Acetylcholinesterase (Electrophorus electricus), sequence (O42275 24-633 limits assumed): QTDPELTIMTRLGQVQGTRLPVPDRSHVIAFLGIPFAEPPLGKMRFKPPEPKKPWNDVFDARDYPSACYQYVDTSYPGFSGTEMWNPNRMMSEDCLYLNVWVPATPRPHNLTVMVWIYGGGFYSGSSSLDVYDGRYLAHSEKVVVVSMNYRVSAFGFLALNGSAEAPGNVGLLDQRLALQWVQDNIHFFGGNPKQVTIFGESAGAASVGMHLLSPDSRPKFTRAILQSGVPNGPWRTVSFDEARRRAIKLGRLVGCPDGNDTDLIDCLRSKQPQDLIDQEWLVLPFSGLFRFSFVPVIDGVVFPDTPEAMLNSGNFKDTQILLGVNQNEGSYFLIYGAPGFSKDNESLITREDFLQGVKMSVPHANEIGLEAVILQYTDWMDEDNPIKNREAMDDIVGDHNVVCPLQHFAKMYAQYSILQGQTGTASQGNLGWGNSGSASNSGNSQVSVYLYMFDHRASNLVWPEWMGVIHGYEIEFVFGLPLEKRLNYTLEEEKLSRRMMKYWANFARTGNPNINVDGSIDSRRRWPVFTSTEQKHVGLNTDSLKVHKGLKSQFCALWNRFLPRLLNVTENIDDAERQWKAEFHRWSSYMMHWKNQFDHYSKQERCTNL

A word on the IC50: it is the concentration at which inhibition is half-maximal. The inhibition is the percentage by which the read-out fell short of the control. By Papp is commonly meant a coefficient for how fast a substance crosses the barrier. A higher Papp goes with fast passage. Turning to `CCN(CCCCOc1ccc(C(C)=O)c(O)c1)Cc1ccccc1`, the figures for the IC50 (at Acetylcholinesterase; on Cholinesterase; in [1]) were 2.9 µM, 34.6 µM and 16.6 µM, respectively. At MAO-A, the inhibition at 0.5 h, 10 µM is less than 10%. In addition, the Ratio IC50 in series [2] is 11.9. Besides, the inhibition entry in series [3] is “Active”. The Papp at 100 ug/ml in series [4] is 15.1 ×10⁻⁶ cm/s. Moreover, in [5], the outcome was Active. For the same compound, the result in series [6], in series [7] and in series [8] was inactive. In addition, in [9], the Ratio (mole fraction) amounted to 0.97.
